Assay outcomes: PubChem BioAssay, several laboratories
hK5 inh = inhibitors of human kallikrein 5. Q9Y337. recombinant hK5, fluorogenic AMC substrate cleavage. inhibition, % at 5 µM. 0.59% of 210,000 active;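 active means inhibition of 40% or more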;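 further: 0% = enzyme controls without compound and 100% = no-enzyme blanks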
AHR act = activates the human aryl hydrocarbon receptor; AID 2796; activation, % at 5 µM; 2.5% of 320,000 active; AHR-responsive luciferase reporter cells, luminescence; P35869; in the data active means activation above about 47%;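 further: 0% = vehicle wells and 100% = reference agonist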
Target sequence (P35869 whole entry, looked up): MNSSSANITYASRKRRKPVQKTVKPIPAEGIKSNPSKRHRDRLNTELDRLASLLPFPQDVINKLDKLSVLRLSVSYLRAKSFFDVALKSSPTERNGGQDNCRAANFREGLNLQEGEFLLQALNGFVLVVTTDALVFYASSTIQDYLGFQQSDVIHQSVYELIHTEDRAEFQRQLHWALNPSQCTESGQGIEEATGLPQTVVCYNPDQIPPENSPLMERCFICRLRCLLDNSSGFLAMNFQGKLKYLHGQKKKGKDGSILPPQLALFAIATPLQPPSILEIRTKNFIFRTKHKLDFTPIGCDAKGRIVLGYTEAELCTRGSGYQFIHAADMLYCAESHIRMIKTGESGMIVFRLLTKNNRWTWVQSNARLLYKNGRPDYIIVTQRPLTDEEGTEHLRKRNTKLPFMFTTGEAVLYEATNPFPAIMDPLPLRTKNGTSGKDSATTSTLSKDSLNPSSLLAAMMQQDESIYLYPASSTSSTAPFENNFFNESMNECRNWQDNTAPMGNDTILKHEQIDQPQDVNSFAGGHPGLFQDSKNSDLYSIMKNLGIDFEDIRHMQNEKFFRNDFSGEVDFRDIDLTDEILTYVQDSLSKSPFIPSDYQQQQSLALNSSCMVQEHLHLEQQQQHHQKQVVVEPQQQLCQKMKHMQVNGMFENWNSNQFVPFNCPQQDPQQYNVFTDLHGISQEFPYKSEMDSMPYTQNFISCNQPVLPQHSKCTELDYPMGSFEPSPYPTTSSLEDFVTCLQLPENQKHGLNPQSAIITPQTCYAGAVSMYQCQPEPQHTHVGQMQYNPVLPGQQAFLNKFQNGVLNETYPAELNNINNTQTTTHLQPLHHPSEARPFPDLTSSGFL
STAT3 activator = activators of IL-6 induced STAT3 signaling; AID 871; activation (% of control), % at 5.6 µM; 0.91% of 190,000 active; U3A cells, IL-6 STAT3-luciferase reporter, luminescence; 100% = signal with IL-6 EC80 alone;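 active means activation above the screen-wide mean of compound activation plus 3 SD, cut at about 130% in these data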;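 further: 0% = background luminescence of wells with medium and substrate only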
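System – human U3A cells carrying STAT3-luciferase construct · Probe or stimulus – Interleukin-6, 33 ng/mL · Schedule – compound 1 h, then IL-6 6 h at 37 °C · Signal – luminescence from STAT3-driven luciferase reporter · Evaluation – percent of IL-6-only median luminescence · Benchmarks – IL-6-only high control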
Thrombin inh = inhibitors of human thrombin; P00734; alpha-thrombin, Boc-VPR-AMC fluorogenic substrate cleavage; inhibition, % at 5 µM; 0.26% of 220,000 active;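 active means inhibition at or above 40%; inactive means inhibition below 40%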;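 further: 0% = enzyme with no compound and 100% = wells without enzyme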
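signal = AMC fluorescence, 355/460 nm | material = human alpha-thrombin enzyme | control set = enzyme without compound as high, wells lacking enzyme as low | times = reaction at room temperature | read-out basis = percent inhibition scaled between no-compound controls and no-enzyme blanks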
FXIIa inh = blocks human coagulation factor XIIa protease activity. P00748. purified FXIIa, Boc-QGR-AMC fluorogenic substrate, 2 h. inhibition, % at 5 µM. 0.3% of 220,000 active. AID 800; in the data active means inhibition above about 40%;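 further: 0% = enzyme with no compound and 100% = blank without enzyme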
FXIa inh = inhibitors of human coagulation factor XIa. inhibition, % at 5 µM. 0.14% of 220,000 active. purified FXIa, Boc-Glu-Ala-Arg-AMC fluorogenic substrate. P03951;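 active means inhibition of at least 40%; inactive means inhibition below 40%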;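 further: fluorescence of freed AMC excited at 355 nm; 0% = enzyme without compound and 100% = no enzyme blank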
Active calls of the source: *. Only some compounds are listed: those with a hit (about 3.5% of all), similar ones and a draw of the others.

For COc1cc(NC(=O)c2cc3nc(C4CC4)cc(C(F)(F)F)n3n2)c(OC)cc1Cl the results were hK5 inh 4, AHR act 5, STAT3 activator 102, Thrombin inh 0, FXIIa inh 46* and FXIa inh 12.
Cc1c(Cl)cccc1-c1ccc(CNCc2ccccn2)o1 was read as AHR act 6.
For CCn1ncc(Br)c1C(=O)Nc1cc(C(=O)OC)ccc1C(=O)OC the results were hK5 inh -2, AHR act 1, STAT3 activator 109, Thrombin inh -8, FXIIa inh -12 and FXIa inh -10.
For NNC(=O)c1ccc(COc2ccc3ccccc3c2)o1 the results were hK5 inh -5, AHR act 80*, Thrombin inh -3, FXIIa inh 10 and FXIa inh 4.
For O=C(c1cccs1)N1CCc2c([nH]c3ccccc23)C1c1ccc(Cl)cc1 (stereo unspecified) the results were hK5 inh -19, AHR act 9, STAT3 activator 102, Thrombin inh -21, FXIIa inh -3 and FXIa inh -15.
Screening Cc1nn(C)c(C(=O)NC(=S)Nc2ccccc2O)c1Cl returned AHR act 54*.
`Cc1onc(-c2c(F)cccc2Cl)c1C(=O)Nc1nc2ccccc2[nH]1` gave hK5 inh -51, AHR act 48*, STAT3 activator 113, Thrombin inh -1, FXIIa inh 3 and FXIa inh -4.
For COc1ccc(N2C(=O)CC(Nc3cccc([N+](=O)[O-])c3)C2=O)cc1 (stereo unspecified) the results were hK5 inh 42*, AHR act -4, Thrombin inh 17, FXIIa inh 44* and FXIa inh 18.
`Cc1cccc(C(=O)OCC(=O)N2CC(=O)Nc3ccccc32)c1C` gave AHR act 8.
Cn1c(CN2CCCC(C(=O)c3ccc4c(c3)OCO4)C2)nc2ccccc21 (stereo unspecified) was read as AHR act 3, STAT3 activator 104, Thrombin inh 0, FXIIa inh 0 and FXIa inh -6.
Screening O=C(CN1C(=O)NC2(CCc3ccccc32)C1=O)NCC(=O)Nc1ccc(F)cc1 (stereo unspecified) returned AHR act 5.
O=C1CSC(c2ccc([N+](=O)[O-])cc2)N1c1ccc(O)cc1 (stereo unspecified) was read as AHR act 5.
Screening Cc1cccc(CN2CCC(Oc3ccc(C(=O)N4CCCC4)cc3)CC2)n1 returned AHR act -1.
O=C(OCC(=O)N1CCc2ccccc21)c1cncc(Br)c1 was read as hK5 inh 4, AHR act 3, STAT3 activator 101, Thrombin inh 2, FXIIa inh 8 and FXIa inh 0.
O=C(CSc1nc2nc[nH]c2c(=O)[nH]1)NC1CCCCC1 was read as hK5 inh -20, AHR act -3, STAT3 activator 93, Thrombin inh 46*, FXIIa inh -2 and FXIa inh -11.
O=C(CCn1cccn1)Nc1ccc2c(c1)OCCO2 was read as AHR act 11.
Screening O=C(O)c1cc(O)ccc1NC(=O)c1cccc2ccccc12 returned hK5 inh -2, AHR act 4, Thrombin inh -5, FXIIa inh 4 and FXIa inh 0.
For CNC(=S)N/N=C1\CC(c2ccccc2)Oc2ccccc21 (stereo unspecified) the results were hK5 inh -3, AHR act 4, STAT3 activator 97, Thrombin inh 3, FXIIa inh 7 and FXIa inh -1.
Screening CNC(=S)N(CCc1c(C)[nH]c2ccc(C)cc12)Cc1ccco1 returned hK5 inh -7, AHR act 55*, STAT3 activator 106, Thrombin inh 0, FXIIa inh 9 and FXIa inh 5.
Cc1ccc(N(C(=O)C2CCCC2)C2C=CS(=O)(=O)C2)cc1 (stereo unspecified) was read as hK5 inh 114*, AHR act 1, STAT3 activator 105, Thrombin inh 2, FXIIa inh -3 and FXIa inh -7.
For Cc1cc(=O)oc2c1c(C)nn2-c1ccc(Br)cc1 the results were hK5 inh -1, AHR act 67*, STAT3 activator 124, Thrombin inh -9, FXIIa inh 5 and FXIa inh -4.
C#CCNC(=O)C1=C[C@@H](c2cn(C(C)=O)c3ccccc23)C[C@@H](OCCCCO)O1 was read as hK5 inh 3, AHR act 65*, Thrombin inh 0, FXIIa inh 11 and FXIa inh 1.
O=C(Oc1ccc(/C=N/NC(=O)c2ccccc2O)cc1)c1ccccc1 was read as hK5 inh -28, AHR act 3, STAT3 activator 118, Thrombin inh -3, FXIIa inh 8 and FXIa inh -9.
For Cc1ccc(-c2cn3cccc(C)c3n2)cc1 the results were hK5 inh -4, STAT3 activator 76, Thrombin inh -8, FXIIa inh 5 and FXIa inh -4.
Screening COc1ccc(Nc2cc(Nc3ccc(OC)cc3)ncn2)cc1 returned AHR act 4.
Screening CCN1CCN(C(=O)Nc2ccccc2OC)CC1 returned hK5 inh 83*, AHR act 1, STAT3 activator 93, Thrombin inh 31, FXIIa inh 11 and FXIa inh 4.
For CC(C)CN(C(=O)CN1CCc2ccccc21)c1c(N)n(CC(C)C)c(=O)[nH]c1=O the results were hK5 inh 6, AHR act 11, STAT3 activator 133*, Thrombin inh 0, FXIIa inh 4 and FXIa inh 1.
For O=C(Cc1nc(=O)c2ccccc2s1)Nc1ccccc1 the results were hK5 inh -14, AHR act 50*, STAT3 activator 103, Thrombin inh 0, FXIIa inh 32 and FXIa inh 17.
`Cc1cc(C)c(OCC(=O)NCCCn2nc(C)cc2C)c(C)c1` gave AHR act -1.
Screening Cc1cc(C(=O)NN=Cc2c(C)[nH]c3ccccc23)c(C)o1 returned AHR act 57*.
CCOc1ccccc1CNC(=O)C1Cc2cc(S(=O)(=O)N3CCCCC3)ccc2N1C(C)=O (stereo unspecified) was read as AHR act 4.
`O=C(NC1CC(=O)N(c2ccc3c(c2)OCCO3)C1)N1CCCCC1` (stereo unspecified) gave AHR act 1.
For Cc1noc(C)c1C(=O)Nc1nc(-c2cccs2)cs1 the results were AHR act 63*.
Screening c1ccc(CN2CCC(Nc3nc(-c4cccs4)nc4ccccc34)CC2)cc1 returned hK5 inh -7, AHR act 4, STAT3 activator 92, Thrombin inh -6, FXIIa inh 4 and FXIa inh 9.
Screening CC(C)CCNC(=O)CN(Cc1cccs1)C(=O)CCC(=O)Nc1nccs1 returned hK5 inh -32, AHR act 4, STAT3 activator 102, Thrombin inh -4, FXIIa inh 4 and FXIa inh -6.
Screening CCC1(CC)C(=O)N(C)C(=O)NC1=Nc1ccc(OC)cc1 returned hK5 inh 0, AHR act 1, STAT3 activator 105, Thrombin inh 5, FXIIa inh 16 and FXIa inh 7.
